Test results published in ChEMBL document CHEMBL1926564, “Design, synthesis and biological activity of original pyrazolo-pyrido-diazepine, -pyrazine and -oxazine dione derivatives as novel dual Nox4/Nox1 inhibitors” (Bioorg Med Chem, 2011).

Columns and labels:
[1] = target: T1, NADPH oxidase 1 (Homo sapiens, UniProt Q9Y5S8); experiment: Antagonist activity at human NOX1 expressed in CHO cell membrane coexpressing tetracylin repressor assessed as inhibition of ROS production after 20 mins by cell-free amplex red assay; assay type: functional
T1 sequence (Q9Y5S8 whole entry): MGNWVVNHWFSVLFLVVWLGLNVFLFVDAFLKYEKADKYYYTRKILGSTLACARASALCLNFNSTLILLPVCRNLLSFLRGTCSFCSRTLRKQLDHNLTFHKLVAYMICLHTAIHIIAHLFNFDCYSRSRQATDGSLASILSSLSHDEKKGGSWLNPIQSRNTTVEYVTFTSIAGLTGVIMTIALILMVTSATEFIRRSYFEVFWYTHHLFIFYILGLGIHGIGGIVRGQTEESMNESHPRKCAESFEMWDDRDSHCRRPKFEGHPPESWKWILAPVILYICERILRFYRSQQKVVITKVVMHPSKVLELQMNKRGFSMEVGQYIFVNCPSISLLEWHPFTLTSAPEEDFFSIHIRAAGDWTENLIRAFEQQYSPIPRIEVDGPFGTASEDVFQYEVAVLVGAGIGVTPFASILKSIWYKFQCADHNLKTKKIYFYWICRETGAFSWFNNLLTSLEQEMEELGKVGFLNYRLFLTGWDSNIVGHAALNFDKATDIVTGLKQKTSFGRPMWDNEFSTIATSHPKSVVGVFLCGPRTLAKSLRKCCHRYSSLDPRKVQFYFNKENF
In short: (§1)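 Membranes from tetracycline-induced (24 h) Nox-expressing cells or human PMN (Nox2), sucrose-gradient purified; or xanthine oxidase. Incubated in PBS with Amplex Red, HRP and cofactors; NADPH (Nox) or xanthine starts ROS. Compound 1 nM–100 µM, 20 min at 37 °C, plate-reader. Background without membranes or agonist. Ki by Cheng-Prusoff; mean of ≥3 experiments in triplicate.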

[2] = target: T2, NADPH oxidase 4 (Homo sapiens, UniProt Q9NPH5); experiment: Antagonist activity at human NOX4 expressed in CHO cell membrane coexpressing tetracylin repressor assessed as inhibition of ROS production after 20 mins by cell-free amplex red assay; assay type: functional; settings: in the assay text read “HEK293 cell membrane” for “CHO cell membrane”; in short: as §1
T2 sequence (Q9NPH5 whole entry): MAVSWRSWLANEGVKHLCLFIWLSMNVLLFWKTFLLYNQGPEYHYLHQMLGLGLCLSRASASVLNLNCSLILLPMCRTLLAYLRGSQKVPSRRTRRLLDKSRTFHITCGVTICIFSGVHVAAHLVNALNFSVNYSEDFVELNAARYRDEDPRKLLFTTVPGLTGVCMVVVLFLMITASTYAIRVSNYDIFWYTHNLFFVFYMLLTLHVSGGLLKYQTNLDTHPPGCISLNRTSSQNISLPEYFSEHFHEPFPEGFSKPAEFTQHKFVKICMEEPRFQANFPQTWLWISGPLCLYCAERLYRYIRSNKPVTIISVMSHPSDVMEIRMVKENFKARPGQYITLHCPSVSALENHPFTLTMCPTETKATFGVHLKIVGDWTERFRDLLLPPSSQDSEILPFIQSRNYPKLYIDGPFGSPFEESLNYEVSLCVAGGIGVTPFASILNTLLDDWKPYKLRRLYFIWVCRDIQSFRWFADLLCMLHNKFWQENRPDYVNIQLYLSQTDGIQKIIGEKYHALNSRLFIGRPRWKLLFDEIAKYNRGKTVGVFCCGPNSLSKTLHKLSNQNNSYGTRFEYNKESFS

[3] = AUC (infinity) in Sprague-Dawley rat at 5 mg/kg, iv; assay type: ADME, organism-based; set-up: time infinity, dose 5 mg/kg, route intravenous; settings: plasma
In short: (§2)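 Rats in two groups of three: 5 mg/kg iv in EDPW (10% EtOH, 10% DMA, 30% PG, 50% water) or 10 mg/kg oral in aqueous 0.5% CMC/0.25% Tween 20. Carotid arterial cannula blood sampled up to 24 h. Plasma levels by LC/MS/MS (LLOQ 1.00 ng/mL); noncompartmental analysis.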

[4] = Cmax in Sprague-Dawley rat at 5 mg/kg, iv; assay type: ADME, organism-based; set-up: dose 5 mg/kg, route intravenous; settings: in vivo; in short: as §2
[5] = Half life in Sprague-Dawley rat at 5 mg/kg, iv; assay type: ADME, organism-based; set-up: dose 5 mg/kg, route intravenous; settings: in vivo; in short: as §2
[6] = Clearance in Sprague-Dawley rat at 5 mg/kg, iv; assay type: ADME, organism-based; set-up: dose 5 mg/kg, route intravenous; settings: in vivo; in short: as §2
[7] = Volume of distribution at steady state in Sprague-Dawley rat at 5 mg/kg, iv; assay type: ADME, organism-based; set-up: dose 5 mg/kg, route intravenous; settings: in vivo, read-out: Vdss; in short: as §2
[8] = AUC (infinity) in Sprague-Dawley rat at 10 mg/kg, po; assay type: ADME, organism-based; set-up: dose 10 mg/kg, route oral, time infinity; settings: plasma; in short: as §2
[9] = Cmax in Sprague-Dawley rat at 10 mg/kg, po; assay type: ADME, organism-based; set-up: dose 10 mg/kg, route oral; settings: in vivo; in short: as §2
[10] = Tmax in Sprague-Dawley rat at 10 mg/kg, po; assay type: ADME, organism-based; set-up: dose 10 mg/kg, route oral; settings: in vivo; in short: as §2
[11] = Half life in Sprague-Dawley rat at 10 mg/kg, po; assay type: ADME, organism-based; set-up: dose 10 mg/kg, route oral; settings: in vivo; in short: as §2
[12] = Clearance in Sprague-Dawley rat at 10 mg/kg, po; assay type: ADME, organism-based; set-up: dose 10 mg/kg, route oral; settings: in vivo; in short: as §2
[13] = Clearance in human liver microsomes assessed per mg of protein at 0.5 uM; assay type: ADME, Microsome; settings: read-out: CLH
In short: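 Pooled rat (male Sprague Dawley) or human (mixed-sex) liver microsomes at 0.5 mg/mL final, 0.1 M phosphate pH 7.4, compound 0.5 µM final, 0.25% DMSO, 37 °C; 1 mM NADPH starts reaction. Sampled 0–45 min, methanol quench with internal standard, LC/MS-MS; intrinsic clearance from compound loss.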

[14] = Apparent permeability across human Caco2 cells at 10 uM after 2 hrs; assay type: ADME, cell-based; settings: Caco-2
In short: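 Caco-2 monolayers grown 20 days, TEER >800 ohm·cm². Compound 10 µM final in HBSS pH 6.5 (1% DMSO), dosed apical (A→B) or basolateral (B→A), 2 h at 37 °C; both compartments sampled, LC–MS/MS cassette analysis with 5-point calibration.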

[15] = Lipophilicity, log D of the compound at pH 7.4; assay type: physicochemical; settings: buffer
[16] = Fraction unbound in rat plasma containing 50% plasma protein; assay type: ADME, cell-free
In short: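 Rat plasma protein binding in 50% plasma; fraction unbound reported.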

Ki [1] [nM]	Ki [2] [nM]	AUC(0-inf) [3] [ng·h/mL]	Cmax [4] [ng/mL]	half-life [5] [min]	clearance [6] [mL/min/kg]	Vd [7] [L/kg]	AUC(0-inf) [8] [ng·h/mL]	Cmax [9] [ng/mL]	Tmax [10] [min]	half-life [11] [min]	CL/F [12] [mL/min/kg]	microsomal CLint at 0.5 µM [13] [µL/min/mg]	Papp at 2 h, 10 µM [14] [×10⁻⁶ cm/s]	logD [15]	fraction unbound [16]	Compound
113	67	11800	21800	337	7.67	0.47	9900	11300	15	218	17	13.9	1.8	1.1	0.026	Cl.O=c1c2c3n(c(=O)cc2[nH]n1-c1ccccc1Cl)CCCN(Cc1ccccn1)C3
101	72	39300	42300	163	2.17	0.28	41400	14900	19.8	142	4.33	35	42.2	2.23	0.12	Cl.O=c1c2c3n(c(=O)cc2[nH]n1-c1ccccc1Cl)CCCN(Cc1ccccc1)C3
